High-throughput results deposited in PubChem BioAssay by several laboratories.
MC4R antag cAMP: blocks human MC4R cAMP signaling. inhibition, % at 6.5 µM. 360,000 compounds, 0.48% hits. MC4R-expressing cells, MTII-stimulated cAMP, LANCE TR-FRET. AID 540295;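 active = inhibition above its plate's cutoff, the mean of tested wells on that plate plus 3 SD, cut at about 29% in these data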;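 also: 0% = Melanotan II alone and 100% = Melanotan II plus saturating MCL0020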
Target sequence (P32245 whole entry, looked up): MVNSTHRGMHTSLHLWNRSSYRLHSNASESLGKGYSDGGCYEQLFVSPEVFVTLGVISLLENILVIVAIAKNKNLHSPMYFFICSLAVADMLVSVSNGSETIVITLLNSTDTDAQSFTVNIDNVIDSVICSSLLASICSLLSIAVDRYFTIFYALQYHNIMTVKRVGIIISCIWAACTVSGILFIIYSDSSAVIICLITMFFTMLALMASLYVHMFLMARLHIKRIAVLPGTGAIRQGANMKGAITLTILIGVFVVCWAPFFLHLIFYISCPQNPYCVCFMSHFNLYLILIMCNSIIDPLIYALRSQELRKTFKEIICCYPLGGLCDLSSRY
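Material – human MC4R-expressing U2OS cells · Repeats – no replicates · Detection – TR-FRET with Eu-cAMP and labeled anti-cAMP, 671 nm · Times – compound 30 min, challenge 1 h, detection 1 h · Compound – single nominal compound dose of 6.5 µM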
Lipid droplet: hepatic lipid droplet formation modulation | AML12 mouse hepatocytes, oleate lipid droplets, BODIPY imaging | 240,000 compounds, 0.4% hits | inhibition, % at 6.5 µM;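 active = lipid droplet intensity inhibited by at least 50%, with more than 500 cells counted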
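System: AML12 hepatocytes (mouse). Probe or stimulus: oleic acid at 100 µM to induce lipid droplet formation. Times: overnight treatment with compound plus oleate. Detection: Image-based BODIPY and DAPI two-channel analysis. Evaluation: percent inhibition of filter-corrected integrated lipid droplet intensity per well.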
PREPL inh: human PREPL enzyme inhibition; 320,000 compounds, 0.68% hits; recombinant PREPL, fluorescence polarization activity-based probe; inhibition, % at 5.96 µM; Q4J6C6; in the data active = inhibition above about 43%;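 also: 0% = enzyme with DMSO and 100% = wells lacking enzyme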
m5-HT2A agonist: activates the mouse 5-HT2A serotonin receptor; P35363; CHO-K1 mHTR2A beta-arrestin complementation, luminescence; percent of 30 µM serotonin response; activation, % at 7.6 µM; 360,000 compounds, 0.66% hits;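 active = activation above a run cutoff, the mean activation of all tested compounds plus 3 SD, cut at about 14% in these data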;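 also: 0% = plate median of compound wells and 100% = 30 µM serotonin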
NTR1 agonist: NTR1 (human) agonism | P30989 | NTR1-U2OS beta-arrestin-GFP spot imaging, agonist mode | activation, % at 20 µM | 330,000 compounds, 0.17% hits | AID 493036;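 active = activation at or above 40% of the spot to cytoplasm intensity ratio, with at least 20 cells analyzed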;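 also: 0% = DMSO without peptide and 100% = 100 nM NTR1 peptide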
Target sequence (P30989 whole entry, looked up): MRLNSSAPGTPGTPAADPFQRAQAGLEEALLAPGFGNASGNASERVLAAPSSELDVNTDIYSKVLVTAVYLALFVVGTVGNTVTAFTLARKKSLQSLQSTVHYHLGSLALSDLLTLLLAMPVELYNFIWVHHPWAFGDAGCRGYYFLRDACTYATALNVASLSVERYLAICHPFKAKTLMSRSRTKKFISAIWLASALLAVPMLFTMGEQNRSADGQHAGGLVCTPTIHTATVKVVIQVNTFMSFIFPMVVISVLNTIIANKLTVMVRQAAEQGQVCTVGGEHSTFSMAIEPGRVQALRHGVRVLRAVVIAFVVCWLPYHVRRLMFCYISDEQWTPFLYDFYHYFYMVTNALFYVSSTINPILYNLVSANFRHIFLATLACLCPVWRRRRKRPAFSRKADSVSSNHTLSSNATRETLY
MC4R barr agon: agonists of human melanocortin 4 receptor (MC4R) beta-arrestin; P32245; U2OS MC4R beta-arrestin complementation, luminescence; percent of melanotan II response, DMSO zero; activation, % at 8.9 µM; 360,000 compounds, 0.98% hits; AID 540308;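 active = activation above a per-plate cutoff, the mean activation of sample wells on that plate plus 3 SD, cut at about 8% in these data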
OPRM1 ag: OPRM1 agonism in mouse HTR2A counterscreen | shares compounds with m5-HT2A agonist | U2OS OPRM1 beta-arrestin PathHunter, luminescence; DMSO 0%, DAMGO 9.3 µM 100% | activation, % at 9.3 µM | 2,300 compounds, 5.3% hits | AID 624380;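 active = mean activation above the mean of DMSO-only wells plus 3 SD, cut at about 0.5% in these data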
HTR2A ag conf: mouse HTR2A agonism confirmed; AID 624381; shares compounds with m5-HT2A agonist; CHO-K1 PathHunter beta-arrestin recruitment, luminescence; DMSO 0%, 30 µM serotonin 100%; activation, % at 7.6 µM; 2,300 compounds, 19% hits;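 active = mean activation across triplicates above the hit threshold derived in the original primary screen, cut at about 15% in these data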
* marks the source's active call; other numbers are inactive results; / = no result given. Compounds with a hit are over-represented: about 2.7% of the library has one in this group of screens.

SMILES | MC4R antag cAMP | Lipid droplet | PREPL inh | m5-HT2A agonist | NTR1 agonist | MC4R barr agon | OPRM1 ag | HTR2A ag conf
COc1cc(C(=O)N2CCC(N3CCCCCC3)CC2)cc(OC)c1OC | 14.2 | / | -6.3 | 15.1* | 0.7 | 1.1 | -0.1 | 7.5
O=c1c(CN2CCN(c3cccc(Cl)c3)CC2)coc2c(Cl)cc(Cl)cc12 | -3.8 | / | -2.8 | 16.4* | 1.5 | -0.8 | -0.5 | 3.7
Cc1ccc(C(C(=O)NC2CCCC2)N(Cc2ccc3c(c2)OCO3)C(=O)c2snc(C(N)=O)c2N)cc1 (stereo unspecified) | 22.1 | -3.2 | -2.5 | 1.2 | 4.8 | 0.7 | / | /
Cc1cc(C)n(/N=C/c2cccs2)c(=O)c1C#N | -4.4 | 0.3 | 15.0 | 1.0 | -1.6 | -1.7 | / | /
Oc1ccc(C2CNCc3sccc32)cc1O (stereo unspecified) | -17.4 | / | -0.2 | 48.0* | -0.2 | -1.6 | -0.3 | 151.0*
C[C@@H]1CN([C@@H](C)CO)C(=O)c2cc(NC(=O)c3ccccc3)ccc2O[C@@H](C)CCCCO[C@@H]1CN(C)Cc1ccc(C(F)(F)F)cc1 | 2.2 | / | / | 0.5 | / | 1.3 | / | /
COc1ccc(CC2(CO)CCN(C(C)COc3ccccc3)CC2)cc1 (stereo unspecified) | 1.7 | -11.8 | 11.9 | 20.3* | -1.1 | 0.8 | -0.5 | 85.4*
CCn1c(SCC(=O)N/N=C/c2ccc(O)c(OC)c2)nc2ccccc21 | 3.5 | 1.2 | -6.9 | -4.1 | -0.2 | 1.1 | / | /
C/C(=C\C(=O)c1ncc(C(F)(F)F)cc1Cl)N(C)C | 1.6 | 7.2 | 5.9 | 20.8* | -0.4 | -0.7 | -0.8 | -5.7
CC(=O)N1CCN(C(=O)COC(=O)/C=C/c2ccc(C(F)(F)F)cc2)CC1 | -1.1 | / | 19.8 | 0.1 | -0.3 | 0.5 | / | /
Cc1cccc(C)c1OCC(=O)Nc1ccccc1C(=O)N1CCOCC1 | 1.5 | 2.0 | 3.9 | 25.0* | -0.3 | 0.7 | -0.6 | 0.9
CC(C)Nc1nc(Nc2ccc(Cl)cc2F)c2sccc2n1 | 2.1 | / | / | -7.4 | / | -0.9 | / | /
COC(=O)c1c(S(=O)(=O)NCc2ccccc2)sc(C(=O)O)c1C | 2.6 | 5.4 | 11.3 | -0.3 | 5.1 | 0.5 | / | /
O=C(CCc1n[nH]c(=O)[nH]c1=O)N1CCCCC1 | -1.9 | -5.7 | 13.0 | 15.6* | -2.0 | -1.6 | -0.5 | -1.4
Cc1ccc(C)c(NC(=O)c2cc([N+](=O)[O-])cc([N+](=O)[O-])c2)c1 | -0.7 | -4.5 | 4.5 | 2.2 | 0.4 | -0.9 | / | /
Cc1cc(C(=O)NC2CCCN(Cc3ccc(Cl)cc3)C2)n(C)n1 (stereo unspecified) | -6.5 | 4.3 | / | 1.6 | 1.8 | 1.5 | / | /
Cn1c(N)c(N2CCCCC2)c(=O)n(CC(=O)Nc2cccc(C#N)c2)c1=O | 13.0 | / | 0.8 | 20.0* | -1.3 | -0.5 | -0.7 | -4.8
CC(COc1ccccc1)N1CCC(CO)(Cc2ccccc2)CC1 (stereo unspecified) | -5.5 | 10.6 | -3.8 | 29.1* | 0.5 | -1.4 | 0.0 | 72.5*
O=S(=O)(NC1=NCCCCC1)c1ccc(F)cc1F | 3.2 | / | 5.9 | 2.7 | 0.6 | -2.6 | / | /
O=[N+]([O-])c1cc(-c2nnc(Nc3ccc(O)cc3)c3ccccc23)ccc1N1CCOCC1 | -1.1 | -32.3 | 4.8 | 31.3* | 4.6 | 0.3 | -0.2 | 21.2*
COc1ccc(C2CC(c3ccccc3)=NN2S(=O)(=O)c2ccccc2)cc1 (stereo unspecified) | -7.0 | 17.3 | 14.1 | 0.8 | -0.6 | -0.2 | / | /
Cc1cc(NC(=O)COc2c(C)cccc2C)no1 | 12.1 | 25.1 | 0.5 | -0.8 | 4.0 | -1.3 | / | /
O=C(c1ccc2oc(CCc3ccccc3)nc2c1)N1CCC(O)CC1 | 9.7 | 0.0 | -3.5 | 3.6 | -0.1 | -2.5 | / | /
O=C(c1ccccc1)C(CN1CCCCC1)c1ccccc1 (stereo unspecified) | 3.3 | / | / | -1.4 | / | 0.3 | / | /
CC1CCCCC1NC(=O)COC(=O)c1cccn1C (stereo unspecified) | -0.4 | / | 8.1 | 15.4* | -0.5 | -2.4 | -0.5 | -5.0
SMILES | MC4R antag cAMP | Lipid droplet | PREPL inh | m5-HT2A agonist | NTR1 agonist | MC4R barr agon | OPRM1 ag | HTR2A ag conf
CCCCCCN1C(=O)CC(NC(=O)OCC2c3ccccc3-c3ccccc32)C/C=C\C1C(C)C (stereo unspecified) | 11.7 | / | / | 16.0* | 1.1 | 0.1 | -0.7 | -5.5
COc1ccc(N2CCN(C(=O)CCS(=O)(=O)c3ccc4c(c3)CCN4C(=O)C3CC3)CC2)cc1 | -1.8 | -25.0 | 7.8 | 15.8* | -0.7 | -0.5 | -0.6 | -2.5
NCCc1ccc(O)c(O)c1 | -13.1 | 6.2 | 11.5 | 41.6* | 6.7 | 0.3 | -0.3 | 140.2*
O=C(COc1ccc2c3c(c(=O)oc2c1)CCC3)Nc1ccccn1 | 2.2 | 17.4 | 3.7 | -1.8 | -1.2 | -2.9 | / | /
Cc1cc(NC(=O)CSc2nc(-c3cccnc3)ccc2C#N)no1 | 10.8 | / | 4.4 | 4.1 | -0.7 | 0.1 | / | /
CCOc1ccc(C2c3cc(OC)c(OC)cc3CC(=O)N2c2ccccc2)cc1 (stereo unspecified) | -3.9 | / | 6.6 | -3.5 | 0.2 | 0.3 | / | /
CC(=O)NCCOC(=O)c1nn(Cc2ccccc2)c(=O)c2ccccc12 | 5.0 | -10.7 | -5.3 | 6.2 | 0.6 | 0.7 | / | /
COc1cc(OC)nc(NC(=S)NC(=O)c2ccccc2)n1 | -3.1 | -0.1 | -2.5 | 27.9* | 3.5 | 1.4 | -0.5 | -1.2
Cc1c(-c2ccccc2)[nH]n2c(=O)c3c(nc12)CCCC3 | 15.9 | 4.4 | 2.0 | 44.4* | 9.1 | 0.1 | -0.5 | 14.7*
CC(C)N=c1c([N+](=O)[O-])nn(C)n1O | 1.9 | 16.2 | -5.2 | 15.3* | -0.3 | -2.9 | -0.6 | -2.7
CC(O)CCC(=O)NCCNC(=O)CCC(C)O (stereo unspecified) | 5.9 | / | 0.6 | 19.7* | 0.2 | -0.4 | -0.5 | -1.2
CCOC(=O)c1[nH]cnc1C(=O)N1CCN(C(=O)OC(C)(C)C)CC1 | 1.1 | / | -3.2 | 18.4* | 0.3 | -0.6 | -0.6 | -4.1
CCOC(=O)C1=C(CS(=O)(=O)c2ccccc2)NC(=O)NC1c1ccccc1OCC (stereo unspecified) | 2.2 | / | 14.9 | 17.2* | -0.1 | -0.3 | -0.6 | -1.2
CC(C)CC(=O)Nc1nnc(SCC(=O)NCc2ccc3c(c2)OCO3)s1 | 9.7 | 1.5 | 0.5 | 14.5* | 0.0 | -3.3 | -0.5 | -2.6
NC(=S)NN=C1C=CCCC1 | 3.4 | / | / | 18.7* | / | 0.4 | -0.5 | -1.3
CC(=O)Nc1ccc(NC(=O)CNC(=O)c2sc3ccccc3c2Cl)cc1 | 5.0 | / | -1.9 | -0.2 | 0.6 | 0.1 | / | /
CCOc1ccccc1C1C(C(=O)Nc2ccccc2OC)=C(C)Nc2nc(CCCO)nn21 (stereo unspecified) | -11.4 | / | 4.6 | 29.6* | 0.8 | -0.2 | -0.5 | -3.5
O=C(CCc1nnc2ccc(NCc3ccco3)nn12)N1CCN(c2ccc(F)cc2)CC1 | -10.1 | -20.0 | 3.7 | -1.1 | 0.9 | 3.5 | / | /
COc1ccc(C(=O)Nc2ccc(SC(F)F)cc2)cc1 | 3.0 | -1.4 | 14.8 | -2.4 | 2.2 | 3.4 | / | /
